Screening data deposited in PubChem by several laboratories.
b-catenin transl – modulators of beta-catenin nuclear translocation, primary screen, imaging, HeLa cells, immunofluorescence, high-content | nuclear translocation activity, % at 5 µM | hit rate 0.3% among 190,000;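 active = nuclear translocation activity above 50% at 5 µM, with a well cell count of 50 or more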;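 also: per-cell ratio of nuclear to cytoplasmic median beta-catenin stain intensity; plate controls were DMSO negative control for no effect and GSK-3 inhibitor IX positive control for full effect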
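Assay system: human HeLa cells, native beta-catenin; doses: 5 µM primary, 0.02–20 µM confirmation; incubation: compound treatment 24 h, 37°C, 5% CO2; technique: fluorescence imaging of beta-catenin antibody stain plus DAPI; measure: % activation, nuclear-to-cytoplasmic median beta-catenin signal ratio per cell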
Insulin prom up – insulin promoter activators in MIN6 cells, imaging, high-content screening, mouse beta cells. MIN6 insulin promoter-GFP reporter; active compounds read high. AID 1625, 2009. hit rate 0.3% among 190,000. z-score at 5 µM;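 active = z-score above 3 at 5 µM with at least 500 cells counted in the well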
MT stabilize HCS – microtubule stabilizers in HeLa cells, primary screen, imaging, high-content imaging; % tubulin-high responders, % at 10 µM; hit rate 0.83% among 200,000; HeLa tubulin immunostaining HCS, 24 h; share of cells brighter than vehicle mean+2SD; AID 2205, 2009;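 active = plate Z-score above 3 for both tubulin-high and condensed-nucleus cell shares, with cell loss under 80%, at 10 µM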;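 also: anti alpha tubulin signal scored within the nucleus-defined area of each cell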
Dynein transport – inhibitors of GR-EGFP nuclear translocation, primary screen, dynein cargo transport inhibitor project, imaging, high-content, 3617.4 mouse cells. hit rate 0.47% among 220,000. test concentration mostly 20 µM; stimulated with dexamethasone, 1 µM; active compounds read low. AID 1381, 2008. z-score, hits read low;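 active = plate z-score of nuclear minus cytoplasmic receptor signal below a set negative limit, without overly bright fluorescence or cell loss, cut at about -3.5 in these data, passing the limit was not always enough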;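 also: z-score of nuclear minus cytoplasmic ring GR-EGFP intensity difference per well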
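Medium: Induction medium lacking tetracycline, stripped serum | Probe or stimulus: 1.0 µM final dexamethasone stimulus | Schedule: 48 h induction, then 1 h compound, then 30 min agonist, 37 °C | Signal: Automated 10x imaging of fixed Hoechst-stained cells | Evaluation: Per-cell GR-EGFP intensity, nucleus versus surrounding cytoplasmic ring, well-averaged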
Autophagy HCS – autophagy modulators in MEF cells, primary screen, imaging, high-content, MEF GFP-LC3; MEF GFP-LC3 puncta imaging; test concentration mostly 10 µM; calls only at 10 µM (by protocol); hit rate 0.98% among 190,000;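 active = percentage of spot-positive cells more than 3 SD above its plate mean, without a fluorescence outlier flag or 80% toxicity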;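 also: spot-positive cell cutoff set from DMSO-treated cells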
Active calls of the source: *; i = inactive; ? = inconclusive; · = no result given; + = active, no number. The list is not random: actives were taken first. Their share in the collection is about 2.3%.

SMILES | b-catenin transl | Insulin prom up | MT stabilize HCS | Dynein transport | Autophagy HCS
N=C1C(c2ccccc2)=C(O)CN1CCCO | -3 | 0.16 | 4 | 0.99 | i
CCc1nnc2n1N=C(c1ccc(-c3ccc(Cl)cc3Cl)o1)CS2 | · | · | 3 | 1.4 | i
C=CCOc1ccc(/C(O)=C2\C(=O)C(=O)N(CCN(C)C)C2c2cccs2)cc1 (centres undefined) | -3 | 0.32 | 2 | 1.8 | +
O=C(Nc1ccc2c(c1)CCC2)Nc1ccc2c(c1)OCO2 | 2 | -0.45 | 2 | -1.5 | i
COc1cccc(-c2cc(=O)c3cc(NC(=O)c4ccc(N(C)C)cc4)ccc3[nH]2)c1 | 88* | 0.57 | 4 | 0.23 | i
Cc1cccc(C(=O)N2CCC(Cc3ccccc3)CC2)c1[N+](=O)[O-] | 0 | -0.38 | 2 | -0.097 | i
COc1cccc(-c2nn(-c3ccccc3)cc2/C=C(/NC(=O)c2ccccc2)C(=O)O)c1 | -1 | 0.24 | · | -0.59 | ·
CC1CC(=O)C2=C(C1)OC(N)=C(C#N)C2c1coc2ccccc2c1=O (centres undefined) | -1 | 3* | 2 | 0.47 | i
CCOc1cc(CNc2ccc(N3CCOCC3)cc2)cc(Br)c1OCC | 1 | -0.59 | 5 | -1.3 | i
NS(=O)(=O)c1cccc2cccnc12 | 0 | 5.5* | 1 | -0.45 | i
Cc1ccc2[nH]c3c(c2c1)CN(C(=O)CN1c2ccc(F)cc2CCC1C)CC3 (centres undefined) | 30 | -0.45 | 38* | 0.38 | i
CCS(=O)(=O)Nc1ccc(C2=NN(C(=S)Nc3ccccc3)C(c3ccco3)C2)cc1 (centres undefined) | 0 | -0.92 | 22* | -0.0062 | i
COC(=O)c1ccc(-n2ccnc2)cc1 | -5 | 0.39 | 2 | -0.41 | i
CC(C)CCNC1=CC(=O)CC(c2ccccc2)C1 (centres undefined) | · | 1.3 | 13* | 0.7 | i
CC1=C([N+](=O)[O-])C(c2ccccc2)C2=C(N1)c1ccccc1C2=O (centres undefined) | -2 | 0.17 | 9.9* | 0.73 | +
CSc1nnc(C)c(/C=C/NOCc2ccc(Cl)cc2)n1 | 5 | -0.17 | 6 | 0.43 | i
COCCn1c(=NC(=O)c2cc(-c3cccs3)nc3ccccc23)sc2cc(S(N)(=O)=O)ccc21 | 2 | -2.1 | 3 | 0.57 | i
COc1cccc(-c2nnc3sc(-c4ccc(C)cc4)nn23)c1 | 68* | 0.35 | 33* | -0.43 | i
CCOC(=O)N1CCC(NC(=O)c2cc3c(-c4cccc(OC)c4)nn(C)c3s2)CC1 | 0 | -1.3 | 7.7* | -0.97 | i
COc1ccc(Nc2cc(C)nc3nc(C)nn23)c(OC)c1 | -1 | 0.41 | 3 | 0.21 | i
COc1ccc(-c2n(CC(=O)OC3CC(C)CCC3C(C)C)c3ccccc3[n+]2C)cc1 (centres undefined) | 3 | · | 6 | 0.98 | +
COC(CNC(=O)C1CCCN1C(=O)OCc1ccccc1)OC (centres undefined) | 1 | 0.26 | 4 | -0.29 | i
COc1ccc(C(C)=O)cc1COc1nc(C)nc2ccccc12 | -2 | -0.2 | 15* | 0.5 | i
COC(=O)c1cn(CCOc2ccccc2OC)c2ccccc12 | · | · | 3 | -0.3 | i
Cc1cc(NC(=O)c2ccc([N+](=O)[O-])cc2)n(C)n1 | 0 | 0.29 | · | -0.18 | ·
SMILES | b-catenin transl | Insulin prom up | MT stabilize HCS | Dynein transport | Autophagy HCS
O=C(COc1ccccc1-c1ccccc1)N/N=C/c1cccnc1 | 46 | 0.65 | 14* | -1.1 | i
COc1cc(/C=N/NC(=O)c2[nH]nc3c2CCc2ccccc2-3)ccc1O | 34 | -0.06 | 24* | 0.75 | i
Cc1ccc(NC2=C/C(=N\S(=O)(=O)c3cccs3)c3ccccc3C2=O)c(C)c1 | -1 | ? | 28 | -2.2 | i
C=C(C)COc1ccc(-c2[nH]ncc2-c2ccccc2OC)c(O)c1 | -3 | -0.47 | 29* | -1.1 | i
Cc1c(C(=O)Nc2ccc3c4c(cccc24)CC3)cccc1[N+](=O)[O-] | -2 | -0.18 | 22* | 1.7 | i
Oc1c(Cl)cc(Cl)cc1C1Nc2ccccc2-n2cccc21 (centres undefined) | -1 | -0.18 | · | 1.1 | ·
Cc1nc2ccc(S(=O)(=O)Nc3cc(-c4nc5cccnc5s4)ccc3C)cc2s1 | 4 | 0.79 | 21* | 0.43 | i
Cc1cc(/C=C2\SC(=S)NC2=O)c(C)n1-c1ccc(O)cc1 | 0 | 3.7* | · | -0.88 | ·
Nc1ccc2c(c1)C(=O)C(=O)c1ccccc1-2 | · | ? | 2 | -4.6 | i
